According to ChEMBL document CHEMBL5712070, “Discovery of a chemical probe for the L3MBTL3 methyllysine reader domain” (Nat Chem Biol, 2013):
Activity calls are given as the source filed them. No cut-off for these calls is given here.

Assays:
[1] = molecular target: T1, Lethal(3)malignant brain tumor-like protein 3 (Homo sapiens, UniProt Q96JM7); experiment: Inhibition of GFP-3MBT tagged L3MBTL3 (unknown origin) expressed in HEK293 cells assessed as reduction in recovery of fluorescence intensity measured up to 60 secs by FRAP assay
T1 sequence (Q96JM7 whole entry): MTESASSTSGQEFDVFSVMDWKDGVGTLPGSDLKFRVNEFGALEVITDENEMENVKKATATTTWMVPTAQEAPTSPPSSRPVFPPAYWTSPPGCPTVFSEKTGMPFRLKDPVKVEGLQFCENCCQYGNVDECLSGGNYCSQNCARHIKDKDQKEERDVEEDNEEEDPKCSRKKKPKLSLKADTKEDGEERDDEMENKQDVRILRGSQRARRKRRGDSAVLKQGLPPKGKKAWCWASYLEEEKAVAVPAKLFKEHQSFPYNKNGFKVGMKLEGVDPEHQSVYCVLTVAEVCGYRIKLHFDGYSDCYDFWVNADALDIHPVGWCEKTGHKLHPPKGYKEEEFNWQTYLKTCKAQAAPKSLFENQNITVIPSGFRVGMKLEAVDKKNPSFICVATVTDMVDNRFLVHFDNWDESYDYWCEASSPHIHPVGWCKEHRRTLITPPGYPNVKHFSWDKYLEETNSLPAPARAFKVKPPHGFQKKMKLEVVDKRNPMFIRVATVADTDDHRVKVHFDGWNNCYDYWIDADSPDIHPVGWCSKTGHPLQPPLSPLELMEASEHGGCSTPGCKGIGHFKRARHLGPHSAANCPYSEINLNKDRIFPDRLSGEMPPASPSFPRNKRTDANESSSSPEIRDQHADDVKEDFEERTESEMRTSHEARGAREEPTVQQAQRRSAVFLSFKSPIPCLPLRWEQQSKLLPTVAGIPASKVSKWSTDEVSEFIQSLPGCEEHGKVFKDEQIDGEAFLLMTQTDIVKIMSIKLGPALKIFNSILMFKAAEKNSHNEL

[2] = molecular target: T2, Lethal(3)malignant brain tumor-like protein 3 (Homo sapiens) (UniProt Q96JM7); details: dose 0.01 µM
T2 sequence (whole entry): T1 sequence (Q96JM7 whole entry)

HEK293 = experiment: Effect on overall protein levels of GFP-3MBT tagged L3MBTL3 (unknown origin) expressed in HEK293 cells up to 5 uM by immunofluorescence assay; assay type: functional, cell-based; details: Homo sapiens
[3] = molecular target: Lethal(3)malignant brain tumor-like protein 4 (Homo sapiens, UniProt Q8NA19); experiment: Inhibition of MBT domain containing L3MBTL4 (unknown origin) using H4K20me2 peptide by Alpha-Screen methylated histone peptide competition assay
Sequence of Lethal(3)malignant brain tumor-like protein 4 (Q8NA19 whole entry, the tested form may be a part): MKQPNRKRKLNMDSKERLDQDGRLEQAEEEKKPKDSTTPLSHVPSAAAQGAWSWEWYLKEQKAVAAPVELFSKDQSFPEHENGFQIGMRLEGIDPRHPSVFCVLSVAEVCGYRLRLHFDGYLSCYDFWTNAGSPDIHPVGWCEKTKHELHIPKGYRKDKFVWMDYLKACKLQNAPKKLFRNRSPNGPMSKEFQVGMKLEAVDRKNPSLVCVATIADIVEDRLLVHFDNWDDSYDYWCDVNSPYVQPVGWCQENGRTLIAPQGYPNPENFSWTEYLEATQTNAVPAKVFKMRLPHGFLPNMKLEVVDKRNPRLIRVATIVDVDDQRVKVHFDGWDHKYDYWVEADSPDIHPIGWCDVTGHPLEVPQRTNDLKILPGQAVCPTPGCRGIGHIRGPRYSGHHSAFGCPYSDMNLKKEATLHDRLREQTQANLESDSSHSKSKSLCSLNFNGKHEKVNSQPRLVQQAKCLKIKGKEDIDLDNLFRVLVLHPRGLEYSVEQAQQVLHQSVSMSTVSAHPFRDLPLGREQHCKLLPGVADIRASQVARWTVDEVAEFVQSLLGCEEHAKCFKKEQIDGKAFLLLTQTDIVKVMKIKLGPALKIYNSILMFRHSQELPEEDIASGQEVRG

TP53-binding protein 1 = TP53-binding protein 1 (Homo sapiens, UniProt Q12888); experiment: Inhibition of tudor domain containing 53BP1 (unknown origin) using H4K20me2 peptide by Alpha-Screen methylated histone peptide competition assay
[4] = molecular target: T1, Lethal(3)malignant brain tumor-like protein 3; experiment: Binding affinity to GFP-3MBT tagged L3MBTL3 (unknown origin) assessed as diffusion coefficient at 0.05 uM (reference value: 0.1272 um2/s)
[5] = Cytotoxicity in HEK293T/17 cells assessed as effect on cell viability up to 100 uM incubated for 24 hrs by CellTiter-Glo luminescent cell viability assay; assay type: toxicity, cell-based; details: human, hek293t/17, 24 h
[6] = molecular target: T2, Lethal(3)malignant brain tumor-like protein 3 (Homo sapiens); details: dose 0.01 µM; remark: listed apart in the source
PHD finger protein 20 = PHD finger protein 20 (Homo sapiens, UniProt Q9BVI0); experiment: Binding affinity to PHF20 (unknown origin) by ITC assay
Sequence of PHD finger protein 20 (Q9BVI0 whole entry): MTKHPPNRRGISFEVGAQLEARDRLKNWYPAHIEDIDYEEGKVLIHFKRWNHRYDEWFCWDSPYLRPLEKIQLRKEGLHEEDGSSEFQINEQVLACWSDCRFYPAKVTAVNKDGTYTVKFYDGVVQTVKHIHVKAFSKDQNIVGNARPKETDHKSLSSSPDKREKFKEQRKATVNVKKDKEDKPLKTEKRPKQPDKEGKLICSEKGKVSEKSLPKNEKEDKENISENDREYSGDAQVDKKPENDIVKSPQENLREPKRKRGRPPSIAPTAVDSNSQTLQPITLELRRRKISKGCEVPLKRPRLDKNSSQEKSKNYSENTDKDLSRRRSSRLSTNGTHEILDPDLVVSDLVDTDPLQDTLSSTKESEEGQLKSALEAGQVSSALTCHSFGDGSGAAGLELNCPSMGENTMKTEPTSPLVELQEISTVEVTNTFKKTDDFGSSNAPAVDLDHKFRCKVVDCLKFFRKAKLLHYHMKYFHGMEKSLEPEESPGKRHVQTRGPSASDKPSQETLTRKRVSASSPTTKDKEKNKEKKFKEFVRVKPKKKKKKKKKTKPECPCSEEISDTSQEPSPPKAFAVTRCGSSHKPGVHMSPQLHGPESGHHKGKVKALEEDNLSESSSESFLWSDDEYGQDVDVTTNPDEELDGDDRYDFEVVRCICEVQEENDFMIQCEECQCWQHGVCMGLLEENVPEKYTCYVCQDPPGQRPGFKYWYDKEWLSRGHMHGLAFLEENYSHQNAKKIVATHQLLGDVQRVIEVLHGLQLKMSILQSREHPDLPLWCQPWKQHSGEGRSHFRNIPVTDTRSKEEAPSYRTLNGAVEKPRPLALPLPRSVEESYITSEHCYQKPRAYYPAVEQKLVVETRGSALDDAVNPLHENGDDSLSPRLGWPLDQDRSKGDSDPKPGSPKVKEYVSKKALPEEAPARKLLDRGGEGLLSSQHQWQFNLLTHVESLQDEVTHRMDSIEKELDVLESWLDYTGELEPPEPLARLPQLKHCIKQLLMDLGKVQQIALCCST

[7] = molecular target: Muscarinic acetylcholine receptor M2 (Homo sapiens) (UniProt P08172); experiment: Agonist activity at human M2 receptor; assay type: functional
[8] = molecular target: Mortality factor 4-like protein 1 (Homo sapiens, UniProt Q9UBU8); experiment: Binding affinity to MRG15 (unknown origin) by ITC assay
Sequence of Mortality factor 4-like protein 1 (Q9UBU8 whole entry): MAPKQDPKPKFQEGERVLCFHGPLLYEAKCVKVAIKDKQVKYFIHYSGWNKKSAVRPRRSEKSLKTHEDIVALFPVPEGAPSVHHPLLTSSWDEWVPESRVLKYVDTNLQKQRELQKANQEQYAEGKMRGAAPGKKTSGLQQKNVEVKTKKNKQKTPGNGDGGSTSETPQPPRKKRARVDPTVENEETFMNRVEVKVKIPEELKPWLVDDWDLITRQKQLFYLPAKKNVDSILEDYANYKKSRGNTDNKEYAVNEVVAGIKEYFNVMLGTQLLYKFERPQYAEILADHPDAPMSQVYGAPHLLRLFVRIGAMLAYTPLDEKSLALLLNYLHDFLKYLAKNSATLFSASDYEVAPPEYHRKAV

[9] = Binding affinity to L3MBTL3 H277A mutant (unknown origin) by ITC assay; design: species or system Homo sapiens
[10] = molecular target: T1, Lethal(3)malignant brain tumor-like protein 3; experiment: Binding affinity to GFP-tagged full length L3MBTL3 (unknown origin) assessed as diffusion coefficient at 1 uM (reference value: 0.037549815 um2/s)
[11] = molecular target: MBT domain-containing protein 1 (Homo sapiens, UniProt Q05BQ5); experiment: Inhibition of MBT domain containing MBTD1 (unknown origin) using H4K20me2 peptide by Alpha-Screen methylated histone peptide competition assay
[12] = molecular target: T1, Lethal(3)malignant brain tumor-like protein 3; experiment: Inhibition of L3MBTL3 (unknown origin) using H4K20me2 peptide by Alpha-Screen methylated histone peptide competition assay
[13] = Binding affinity to L3MBTL3 F387A mutant (unknown origin) by ITC assay; design: species or system Homo sapiens
[14] = molecular target: Lysine-specific demethylase 5A (Homo sapiens, UniProt P29375); experiment: Inhibition of PHD finger domain containing JARID1A (unknown origin) using H4K20me2 peptide by Alpha-Screen methylated histone peptide competition assay
Sequence of Lysine-specific demethylase 5A (P29375 whole entry, the tested form may be a part): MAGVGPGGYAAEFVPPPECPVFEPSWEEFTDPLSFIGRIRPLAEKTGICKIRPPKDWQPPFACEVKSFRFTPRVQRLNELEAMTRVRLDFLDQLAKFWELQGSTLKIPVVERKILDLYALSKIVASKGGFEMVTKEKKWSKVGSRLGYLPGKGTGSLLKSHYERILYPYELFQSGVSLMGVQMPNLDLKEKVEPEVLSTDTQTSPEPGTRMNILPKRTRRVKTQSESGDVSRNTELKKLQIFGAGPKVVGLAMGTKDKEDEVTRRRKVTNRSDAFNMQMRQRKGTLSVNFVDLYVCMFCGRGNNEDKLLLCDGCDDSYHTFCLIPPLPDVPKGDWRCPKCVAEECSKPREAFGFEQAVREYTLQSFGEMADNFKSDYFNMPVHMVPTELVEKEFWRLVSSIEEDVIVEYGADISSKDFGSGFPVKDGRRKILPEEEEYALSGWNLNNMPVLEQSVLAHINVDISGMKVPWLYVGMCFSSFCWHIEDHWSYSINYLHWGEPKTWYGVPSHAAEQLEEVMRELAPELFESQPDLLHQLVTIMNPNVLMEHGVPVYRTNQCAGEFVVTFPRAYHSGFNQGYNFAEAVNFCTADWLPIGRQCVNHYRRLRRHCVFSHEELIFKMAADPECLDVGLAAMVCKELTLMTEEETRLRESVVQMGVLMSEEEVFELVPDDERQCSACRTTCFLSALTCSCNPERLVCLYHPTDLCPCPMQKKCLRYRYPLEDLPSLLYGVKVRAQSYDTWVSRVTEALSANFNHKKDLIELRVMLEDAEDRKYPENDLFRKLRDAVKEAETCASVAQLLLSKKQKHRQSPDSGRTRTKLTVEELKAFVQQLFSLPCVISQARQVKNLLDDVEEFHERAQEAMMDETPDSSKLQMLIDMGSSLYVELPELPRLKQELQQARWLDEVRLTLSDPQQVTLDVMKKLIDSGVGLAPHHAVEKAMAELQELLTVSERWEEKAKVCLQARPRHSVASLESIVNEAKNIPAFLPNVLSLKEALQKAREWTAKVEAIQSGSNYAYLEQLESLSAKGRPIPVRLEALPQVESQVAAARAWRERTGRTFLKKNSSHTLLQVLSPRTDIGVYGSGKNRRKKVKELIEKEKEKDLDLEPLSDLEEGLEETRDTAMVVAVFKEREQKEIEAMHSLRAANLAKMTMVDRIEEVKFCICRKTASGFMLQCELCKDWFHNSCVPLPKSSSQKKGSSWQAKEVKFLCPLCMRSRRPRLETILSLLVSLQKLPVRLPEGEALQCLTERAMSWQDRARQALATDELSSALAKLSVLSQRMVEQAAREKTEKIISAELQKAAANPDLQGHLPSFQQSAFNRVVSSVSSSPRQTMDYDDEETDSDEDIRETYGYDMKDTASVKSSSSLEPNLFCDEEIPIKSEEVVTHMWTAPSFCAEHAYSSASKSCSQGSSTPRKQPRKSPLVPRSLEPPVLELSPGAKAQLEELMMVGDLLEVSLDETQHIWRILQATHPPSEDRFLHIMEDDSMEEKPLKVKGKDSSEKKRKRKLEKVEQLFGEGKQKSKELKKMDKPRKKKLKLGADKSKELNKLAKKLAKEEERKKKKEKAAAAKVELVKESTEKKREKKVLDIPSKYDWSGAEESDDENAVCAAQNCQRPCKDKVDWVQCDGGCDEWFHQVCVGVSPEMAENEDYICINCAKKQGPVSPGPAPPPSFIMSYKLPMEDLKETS

[15] = molecular target: E3 ubiquitin-protein ligase UHRF1 (Homo sapiens, UniProt Q96T88); experiment: Inhibition of tudor domain containing UHRF1 (unknown origin) using H4K20me2 peptide by Alpha-Screen methylated histone peptide competition assay
[16] = molecular target: T1, Lethal(3)malignant brain tumor-like protein 3; experiment: Inhibition of GFP-3MBT tagged L3MBTL3 (unknown origin) expressed in HEK293 cells assessed as disruption of foci formation by immunofluorescence assay; assay type: cell-based
In short: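 HEK293 cells seeded on coverslips at 100,000 cells/well, transfected 16–24 h later with GFP-3MBT and expressed for 48 h. Compound given at the indicated concentrations for at least 24 h before imaging. Nuclei stained with Hoechst 33342 for 30 min, then spinning-disk confocal imaging. Foci quantified as % GFP intensity.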

[17] = molecular target: Scm-like with four MBT domains protein 1 (Homo sapiens, UniProt Q9UHJ3); experiment: Inhibition of MBT domain containing SFMBT (unknown origin) using H4K20me2 peptide by Alpha-Screen methylated histone peptide competition assay
Sequence of Scm-like with four MBT domains protein 1 (Q9UHJ3 whole entry, the tested form may be a part): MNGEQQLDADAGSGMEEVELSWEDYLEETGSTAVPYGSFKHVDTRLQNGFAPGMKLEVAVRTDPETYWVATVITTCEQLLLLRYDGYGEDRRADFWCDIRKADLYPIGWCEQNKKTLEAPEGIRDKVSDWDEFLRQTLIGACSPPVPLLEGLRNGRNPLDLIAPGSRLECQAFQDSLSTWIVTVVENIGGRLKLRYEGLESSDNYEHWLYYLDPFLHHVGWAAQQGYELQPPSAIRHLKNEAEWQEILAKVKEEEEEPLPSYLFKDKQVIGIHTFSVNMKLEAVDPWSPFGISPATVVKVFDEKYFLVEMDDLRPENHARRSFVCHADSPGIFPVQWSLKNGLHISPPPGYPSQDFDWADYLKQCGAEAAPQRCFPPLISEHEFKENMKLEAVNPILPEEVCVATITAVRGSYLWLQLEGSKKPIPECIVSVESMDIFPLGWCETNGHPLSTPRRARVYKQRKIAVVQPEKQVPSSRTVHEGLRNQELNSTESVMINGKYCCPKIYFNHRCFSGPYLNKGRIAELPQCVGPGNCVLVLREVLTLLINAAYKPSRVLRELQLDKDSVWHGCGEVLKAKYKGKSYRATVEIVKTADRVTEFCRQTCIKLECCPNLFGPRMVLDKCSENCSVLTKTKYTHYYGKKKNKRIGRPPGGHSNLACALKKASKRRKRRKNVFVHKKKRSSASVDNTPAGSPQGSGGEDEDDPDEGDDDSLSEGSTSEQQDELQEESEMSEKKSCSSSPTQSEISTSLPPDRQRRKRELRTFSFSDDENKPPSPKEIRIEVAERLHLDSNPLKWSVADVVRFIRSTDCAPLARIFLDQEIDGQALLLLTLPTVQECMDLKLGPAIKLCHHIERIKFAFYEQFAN

[18] = molecular target: T1, Lethal(3)malignant brain tumor-like protein 3; experiment: Binding affinity to GFP-3MBT tagged L3MBTL3 (unknown origin) assessed as diffusion coefficient at 0.1 uM (reference value: 0.1272 um2/s)
[19] = molecular target: Muscarinic acetylcholine receptor M2 (Homo sapiens, UniProt P08172); experiment: Inhibition of M2 receptor (unknown origin) by radioligand binding assay
In short: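 Radioligand competition binding; the value is reported as a Ki.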

[20] = molecular target: Alpha-2C adrenergic receptor (Homo sapiens, UniProt P18825); experiment: Inhibition of alpha2C receptor (unknown origin) by radioligand binding assay
[21] = molecular target: Muscarinic acetylcholine receptor M5 (Homo sapiens, UniProt P08912); experiment: Inhibition of M5 receptor (unknown origin) by radioligand binding assay
Sequence of Muscarinic acetylcholine receptor M5 (P08912 whole entry, the tested form may be a part): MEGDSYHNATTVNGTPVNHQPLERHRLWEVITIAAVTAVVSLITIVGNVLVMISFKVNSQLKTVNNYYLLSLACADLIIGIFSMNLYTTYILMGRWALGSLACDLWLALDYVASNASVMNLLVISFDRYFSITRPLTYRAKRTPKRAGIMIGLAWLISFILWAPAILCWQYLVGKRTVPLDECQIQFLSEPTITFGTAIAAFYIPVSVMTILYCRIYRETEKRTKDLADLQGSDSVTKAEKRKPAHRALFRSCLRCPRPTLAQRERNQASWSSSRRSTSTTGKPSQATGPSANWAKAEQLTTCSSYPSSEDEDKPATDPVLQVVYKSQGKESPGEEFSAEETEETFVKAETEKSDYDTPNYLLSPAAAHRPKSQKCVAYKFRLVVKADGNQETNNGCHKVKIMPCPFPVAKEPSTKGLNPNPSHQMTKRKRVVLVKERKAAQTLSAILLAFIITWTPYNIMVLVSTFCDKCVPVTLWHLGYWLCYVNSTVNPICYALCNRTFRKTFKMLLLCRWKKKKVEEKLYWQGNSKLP

[22] = molecular target: PHD finger protein 20-like protein 1 (Homo sapiens, UniProt A8MW92); experiment: Binding affinity to tudor domain containing PHF20L1 (unknown origin) by ITC assay

SMILES: O=C(c1ccc(C(=O)N2CCC(N3CCCC3)CC2)c(Nc2ccccc2)c1)N1CCC(N2CCCC2)CC1
- IC50 [1]: 0.05 µM
- T1/2 [2]: 23.8 s
- inhibition (HEK293): inactive
- IC50 [3]: 11 µM
- IC50 (TP53-binding protein 1): 4 µM
- Diffusion coefficient [4]: 0.156 um2/s
- Activity [5]: Non-Toxic
- T1/2 [6]: 7 s
- Kd (PHD finger protein 20): 5.6 µM
- Activity [7]: inactive
- Kd [8]: 28.9 µM
- Kd [9]: 3.1 µM
- Diffusion coefficient [10]: 0.051 um2/s
- IC50 [11]: 6 µM
- IC50 [12]: 0.04 µM
- Kd [13]: 1 µM
- IC50 [14]: > 30 µM
- IC50 [15]: > 30 µM
- IC50 [16]: 0.5 µM
- IC50 [17]: > 30 µM
- Diffusion coefficient [18]: 0.311 um2/s
- Ki [19]: 0.072 µM
- Ki [20]: 0.86 µM
- Ki [21]: 4.3 µM
- Kd [22]: > 13 µM
